Test results published in the EternaBench riboswitch data.

System: MS2 coat protein
Test: apparent Kd, MS2 coat protein; higher = weaker binding; RNA-MaP array; FMN 200 µM where present
How it was run: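 Designs were transcribed by stalled E. coli RNA polymerase on Illumina sequencing-chip clusters. They were titrated with SNAP-549-labelled MS2 coat protein from 0.7 or 1.5 nM, doubling to 3 µM, without and then with constant ligand. Buffer: 100 mM Tris-HCl pH 7.5, 80 mM KCl, 4 mM MgCl2, BSA, DTT, yeast tRNA, Tween-20. Green signal was normalised to red-channel RNA signal and control-cluster median Fmax. Apparent Kd is the median of filtered per-cluster binding-curve fits.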

[1] = designed as: OFF switch for flavin mononucleotide, no ligand
[2] = ligand present: flavin mononucleotide, designed as: OFF switch for flavin mononucleotide
[3] = designed as: ON switch for flavin mononucleotide, no ligand
[4] = ligand present: flavin mononucleotide, designed as: ON switch for flavin mononucleotide

| Sequence | apparent Kd [1] | apparent Kd [2] | apparent Kd [3] | apparent Kd [4] |
| --- | --- | --- | --- | --- |
| AUCAGCUUGACAGGAUAUACAUGACUGCGAAAGCAGUCUAUCUUAAUAACAUGAGGAUCACCCAUGUAGAAGGGUCGAGCUGAU | 17.8 nM | 27 nM |  |  |
| AAAAUCUAUUGAGGAUAUUCAUACACUGCAUACGGAGAAGGCAAACAAUCAUGAGGACAUGAGGAUCACCCAUGUUGUGACCAU |  |  | 17.6 nM | 15.3 nM |
| GGUGCACGCACAGGAUAUCCGGCGAAGCUCGUCGGAGAAGGGUGACAUGAGGAUCACCCAUGUACGUGCAACCCAGUUUGAGAG |  |  | 85.2 nM | 31.4 nM |
| AAAGUUGGUAGGCCCUCGGCACAUGAGGAUCACCCAUGUAAGGAGGAUAUGCCCGGUACCCGCUGGCAGAAGGCCUUAUAAGAA | 12.2 nM | 110 nM |  |  |
| AAUAUGAGCUGGUAUAAACCCGAAACAUGAGGAUCACCCAUGUAGGAUAUCAGCACGAUAAGUGCUGAGAAGGACAUCCAGCUC | 14.5 nM | 14.5 nM |  |  |
| GAAGUUAGAGGAUAUACAUGAGGAUCACCCAUGUGUGAAGUUAACUUUGUAUAUUAAUGUAGAAGGCUAACUUC | 42.5 nM | 118 nM |  |  |
| ACAGACCAUCGAGGAUAUGAACAUGAGGAUCACCCAUGUAAGUGGAAGAUGGUGAUUCCUGGGCUUCAGAAGGCGAACGUCAGG | 6.12 nM | 11.8 nM |  |  |
| AGAAACUACGAGAAGGACAUAUGAUUAAGACGAAACAUGAGGAUCACCCAUGUAGGAUAUCGUAGUUUCAGGAUCGUGAGAUCA | 7.21 nM | 17.8 nM |  |  |
| GGAUGAGCAAUAGGAUAUGCUGGUAUUGAAUGGGUAGAAGGAUUUCUAGUGGUAAAGACAUGAGGAUCACCCAUGUAGCGGCCC |  |  | 328 nM | 265 nM |
| UACAUCGGAGGAUAUACAUGAGGAUCACCCAUGUGAGUGUAAGGGAGCGUAAGCGGGUGUAGAAGGCCGUCUUU | 58.3 nM | 49.5 nM |  |  |
| GAGUGACAUGAGGAUCACCCAUGUGAGGAUAUCGGACGGACCAAAUUAACAACACCCGCGAGAAGGCACAUCGG | 163 nM | 123 nM |  |  |
| CUUAGUAUCUAGGAUAUCUAGUACAUAGUAUCUAGAGAAGGAGAUACAUGAGGAUCACCCAUGUUCUGUGUUCU | 23.9 nM | 68.7 nM |  |  |
| AGCUAGUCAGGAUAUACAAACAUGUCAAAAGACGUGAGGGAACAUGAGGAUCACCCAUGUAGAAGGGACUAGCA | 53.6 nM | 195 nM |  |  |
| UAUAAGAACGAAGGAUAUGGUUACAUGAGGAUCACCCAUGUAUGUAUAUUGAUCUAGUAUUAUAACCAGAAGGUCGAGAGUAUA | 16.1 nM | 27.1 nM |  |  |
| CGGUCACAUGAGGAUCACCCAUGUACCUACGCGAUGAAGUCGCAGGAUAUCCAUUACUUUACGUAGGAGAAGGGUGACGCUCGC |  |  | 51.1 nM | 34 nM |
| GGGUACAUCGGAGGAUAUCAUGUAAAUACAUGAGGAUCACCCAUGUCGAUGGAGACACCGGAGAUUGAGAAGGCCGAUGUACCG |  |  | 643 nM | 23.5 nM |
| CACGUACAUGAGGAUCACCCAUGUUAGGAUAUGUUUACCGGAAGGCAUUCUUGGGUAAACAGAAGGGACGAAAC | 22.5 nM | 31.8 nM |  |  |
| CGGCACCAAGGAUAUACAUGAGGAUCACCCAUGUUUUUUGGGCCCUAAAGAUCUACGUGUAGAAGGUGGGUCGA | 58.8 nM | 59.6 nM |  |  |

| Sequence | apparent Kd [1] | apparent Kd [2] | apparent Kd [3] | apparent Kd [4] |
| --- | --- | --- | --- | --- |
| CUCGUGUGAGGAUAUCUAUUCCACGGACGGGAGUCUUGAUGAGAGAAGGCACAUGAGGAUCACCCAUGUAAUAA | 140 nM | 86.7 nM |  |  |
| UGCGUACAAGCAGACAUGAGGAUCACCCAUGUAGUCUUAUGCGAGGAUAUCGGGAAGGAGGAUUCCGAGAAGGUGCGGUGAGCC |  |  | 25.4 nM | 21.9 nM |
| CAGCAAGUCACAGGAUAUGGUGAUGUACAUGAGGAUCACCCAUGUCCGUCUUCUCUCACAAGAUGCCAGAAGGGUGACUUCCGG |  |  | 950 nM | 135 nM |
| CAGUACUGAGGAUAUACAUGAGGAUCACCCAUGUGUUCCUUGUAGGAUAUCCGCAAAAGUAGAAGCCAGAAGGAGAUGUGCCUA | 200 nM | 119 nM |  |  |
| GGUGCGUAUGUUAGGAUAUGCUGGUCCUUGGAUCGGCAGAAGGUACAUGAGGAUCACCCAUGUGGUGUCGUUCC | 64.8 nM | 72.4 nM |  |  |
| AAAUUUAACGAAGGAUAUGCUUACAUGAGGAUCACCCAUGUGUGCCUUGUGAUGCUGAUUAGGUUGCAGAAGGUCGUAUACAUA | 135 nM | 174 nM |  |  |
| AAUUAACUCACAGGAUAUAGCAGAGGUCGAGUGAACUUACACGCGACGAGGCUAGAAGGGUGACCACAUGAGGAUCACCCAUGU |  |  | 872 nM | 103 nM |
| GAUAUGAUGUGAGGAUAUGCUGAGGAUACUUCAGCAGAAGGCACAUGAGGAUCACCCAUGUACACUUAUCAUAAAUACCAUAUC | 12.7 nM | 19 nM |  |  |
| ACAUGAGGAUCACCCAUGUAGAAGGAGAGGGCAGAAUUUACGCAGGAUAUGCAUUUUUGGGAAAAGUAGAAGGGUGAGGGCGGA |  |  | 36.4 nM | 25.2 nM |
| UGUUGUAUUACAGGAUAUCUAGUAUUUUUAUUCAGAGAAGGGUAUUCACAUGAGGAUCACCCAUGUAUAUACGAGGAAGUUGUG |  |  | 45.2 nM | 46.2 nM |
| CGCAACAUACAGAAGGAGUUAUUGAGAGGUUUACUAGGAUAUGUUCACAUGAGGAUCACCCAUGUCGUUUGGUUUUUUGUUGCG | 18.4 nM | 11.2 nM |  |  |
| AUCACGUAAGGAUAUUCCUACGCAGACAUGAGGAUCACCCAUGUGUUAGUGAAGAAUCGAGGAGAAGGUACAAUGG | 29.5 nM | 26.8 nM |  |  |
| AGGUCAACCACAGGAUAUGGCUAGCAUAGCUAGCCAGAAGGGUGGUCGUUGCCAUGUAAAUACAUGAGGAUCACCCAUGUAUCC |  |  | 190 nM | 49.5 nM |
| UCCCGGGUGCAGAAGGGAUAGGCCUAUUUUCGUGGUAUCCAAACCUAACAUGAGGAUCACCCAUGUCAGGAUAUGCCCACGGGA | 4.87 nM | 5.29 nM |  |  |
| GCACGGCAUGUAGGAUAUCGAGCGCCGGGCGCUCGAGAAGGACAUGAGGAUCACCCAUGUAGUCUCAGUGAGAGACUGCUGUGC | 18.3 nM | 36.2 nM |  |  |
| AGUUACAUGUAAGGAUAUACUAGCGAUAAGCUAGUAGAAGGUACUGUCUAUUGUAUCACUAUUAUACAUGAGGAUCACCCAUGU |  |  | 7.56 nM | 6.36 nM |
| GAACGUGACAUGAGGAUCACCCAUGUUGCCUGAGCCAGGUCGUAGGAUAUCCUGUUGAUUAAUUUGGAGAAGGGCGACUGGGAG |  |  | 46.5 nM | 18.3 nM |
| GGUGGACAUGAGGAUCACCCAUGUGAGGAUAUCGGCCGGUUCGCGGUGGCUGGCGUCUCGAGAAGGCGCAUAGU | 36.9 nM | 40.2 nM |  |  |
